Experimental data published in ChEMBL document CHEMBL2062492 (ACS Med Chem Lett, 2012).
The source made the active and inactive calls. The calls are words filed in the database; no cut-off is given here.

Experiments:
T47D [1] = experiment: Cytotoxicity against human T47D cells after 5 days; assay type: functional, cell-based; settings: 120 h
T47D [2] = experiment: Growth inhibition of human T47D cells at 10^-6 M after 5 days relative to control; assay type: functional; settings: 120 h, read-out: GI
Method in brief: (§1)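 Cell survival assay on ER+ MCF-7 or T47D cells treated at fixed concentrations of 10–7 M and 10–6 M. 4-OHT-treated cells served as positive control. Growth inhibition is expressed as percent relative to survival.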

T47D [3] = experiment: Metabolic stability in human T47D cells assessed as compound remaining by LC-MS/MS analysis; assay type: ADME, cell-based
Method in brief: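 Culture medium from MCF-7 or T47D cells incubated with prodrug was analysed for both intact prodrug and released 4-OHT. Results are reported as relative chromatographic peak areas (% of total for prodrug versus 4-OHT).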

MCF7 [4] = experiment: Growth inhibition of human MCF7 cells at 10^-7 M after 5 days relative to control; assay type: functional; settings: MCF7, 120 h, read-out: GI; method in brief: as §1
MCF7 [5] = experiment: Metabolic stability in human MCF7 cells assessed as compound remaining by LC-MS/MS analysis; assay type: ADME, cell-based
MCF7 [6] = experiment: Growth inhibition of human MCF7 cells at 10^-6 M after 5 days relative to control; assay type: functional; settings: MCF7, 120 h, read-out: GI; method in brief: as §1
MCF7 [7] = experiment: Cytotoxicity against human MCF7 cells after 5 days; assay type: functional, cell-based; settings: MCF7, 120 h
MCF7 [8] = experiment: Drug uptake in human MCF7 cells at 10^-6 M after 6 days by HPLC-MS/MS analysis; assay type: ADME, cell-based; settings: mcf7, 144 h, 1 µM
Method in brief: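 Uptake is estimated indirectly. Drug remaining in the culture medium was measured after 6 days of incubation with MCF-7 cells.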

[9] = Half life of the compound in human MCF7 cells at 10^-6 M by HPLC-MS/MS analysis; assay type: ADME, cell-based
MDA-MB-231 = experiment: Cytotoxicity against human MDA-MB-231 cells assessed as cell survival at 10^-7 M relative to vehicle-treated control; assay type: functional; settings: for viability at 0.1 µM: read-out: Survival
Method in brief: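 MDA-MB-231 used as the ER-negative breast cancer line, tested at 10–7 M alongside MCF-7 cells. Read-out is survival ratio versus control.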

MCF7 [10] = experiment: Ratio of tamoxifen IC50 to compound IC50 for human MCF7 cells; assay type: functional
T47D [11] = experiment: Growth inhibition of human T47D cells at 10^-7 M after 5 days relative to control; assay type: functional; settings: 120 h, read-out: GI
Method in brief: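 Cell survival assay in ER+ T47D breast cancer cells dependent on estrogen for growth. Compounds tested at 10–7 and 10–6 M, with 4-OHT as positive control. Read-out is % growth inhibition from survival relative to control.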

MCF7 [12] = experiment: Ratio of 4-hydroxytamoxifen IC50 to compound IC50 for human MCF7 cells; assay type: functional

## CC/C(=C(/c1ccc(OCCN(C)C)cc1)c1ccc(B(O)O)cc1)c1ccccc1
T47D [1]
  IC50: 228 nM
T47D [2]
  inhibition of growth at 1 µM: 54%
T47D [3]
  Stability: 20.9%
MCF7 [4]
  inhibition of growth at 0.1 µM: 51%
MCF7 [5]
  Stability: 30.4%
MCF7 [6]
  inhibition of growth at 1 µM: 75%
MCF7 [7]
  IC50: 42 nM
MCF7 [8]
  Drug uptake: Active
[9]
  half-life at 1 µM: 4 days
MDA-MB-231
  Activity: inactive

## CCC(=C(c1ccc(O)cc1)c1ccc(OCCN(C)C)cc1)c1ccccc1
T47D [1]
  IC50: 210 nM
MCF7 [4]
  inhibition of growth at 0.1 µM: 56%
MCF7 [6]
  inhibition of growth at 1 µM: 63%
MCF7 [10]
  Ratio IC50: 30
MCF7 [7]
  IC50: 29.1 nM
T47D [11]
  inhibition of growth at 0.1 µM: 51%
MCF7 [8]
  Drug uptake: Active
MDA-MB-231
  viability at 0.1 µM: > 95%

## CC/C(=C(\c1ccccc1)c1ccc(OCCN(C)C)cc1)c1ccccc1 [TAMOXIFEN]
MCF7 [4]
  inhibition of growth at 0.1 µM: 18%
MCF7 [6]
  inhibition of growth at 1 µM: 52%
MDA-MB-231
  viability at 0.1 µM: > 95%

## CC/C(=C(/c1ccc(OCCN(C)C)cc1)c1ccc(B2OC(C)(C)C(C)(C)O2)cc1)c1ccccc1
MCF7 [12]
  Ratio IC50: 0.2
T47D [1]
  IC50: 144 nM
T47D [2]
  inhibition of growth at 1 µM: 60%
MCF7 [4]
  inhibition of growth at 0.1 µM: 52%
MCF7 [6]
  inhibition of growth at 1 µM: 63%
MCF7 [7]
  IC50: 148 nM
MCF7 [8]
  Drug uptake: Active
[9]
  half-life at 1 µM: 3.71 days
MDA-MB-231
  Activity: inactive

## CC/C(=C(/c1ccc(OCCN(C)C)cc1)c1ccc([B-](F)(F)F)cc1)c1ccccc1.[K+]
T47D [1]
  IC50: 260 nM
T47D [2]
  inhibition of growth at 1 µM: 50%
MCF7 [4]
  inhibition of growth at 0.1 µM: 59%
MCF7 [6]
  inhibition of growth at 1 µM: 76%
MCF7 [7]
  IC50: 6.26 nM
MCF7 [8]
  Drug uptake: Active
[9]
  half-life at 1 µM: 3.5 days
MDA-MB-231
  Activity: inactive
